Calls of active or inactive are those of the source. The rule behind the calls is not given here.
What was measured:
[1] = Cytotoxicity against human HuH7 cells assessed as cell viability at 20 uM after 3 days by XTT assay; type: cell-based, Huh-7; settings: read-out: Activity
dengue virus type 2 [2] = test: Antiviral activity against DENV2 16681 infected in human Huh-7 cells at 5 uM after 3 days by luciferase reporter gene assay; type: functional; settings: Dengue virus, 16681, Huh-7, 72 h
dengue virus type 2 [3] = test: Antiviral activity against DENV2 16681 infected in human Huh-7 cells at 20 uM after 3 days by luciferase reporter gene assay; type: functional; settings: Dengue virus, 16681, Huh-7, 72 h
[4] = Cytotoxicity against human HuH7 cells assessed as cell viability at 100 uM after 3 days by XTT assay; type: cell-based, Huh-7; settings: read-out: Activity
dengue virus type 2 [5] = test: Antiviral activity against DENV2 16681 infected in human Huh-7 cells after 3 days by luciferase reporter gene assay; type: functional, organism-based; settings: Dengue virus, 16681, Huh-7, 72 h
[6] = Selectivity index, ratio of CC50 for human HuH7 cells to IC50 for DENV2 16681; type: functional, Huh-7
[7] = Cytotoxicity against human HuH7 cells assessed as cell viability after 3 days by XTT assay; type: cell-based, Huh-7
dengue virus type 2 [8] = test: Antiviral activity against DENV2 16681 infected in human Huh-7 cells assessed as reduction of viral NS5 mRNA expression at 5 to 20 uM after 3 days by RT-PCR analysis; type: functional, organism-based
Summary of the method: (§1)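 Huh-7-DV-Fluc cells treated 3 days with compound at 5 and 20 µM (dose series 5–40 µM), 0.1% DMSO mock; total RNA extracted, DENV2 RNA quantified by RT-qPCR normalized to cellular GAPDH mRNA; mean ± SD of triplicate experiments.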

dengue virus type 2 [9] = test: Antiviral activity against DENV2 16681 infected in human Huh-7 cells assessed as reduction of viral NS2B protein expression at 5 to 20 uM after 3 days by Western blot analysis; type: functional, organism-based
Summary of the method: (§2)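 Huh-7-DV-Fluc cells exposed 3 days to compound at 5 and 20 µM, or 5–40 µM for dose series, 0.1% DMSO mock; lysates immunoblotted with rabbit polyclonal anti-NS2B (1:3000), GAPDH (1:10000) as loading control.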

MDA-MB-231 [10] = test: Antiproliferative activity against human MDA-MB-231 cells after 3 days by XTT assay; type: functional, cell-based; settings: MDA-MB-231, 72 h
[11] = Antiproliferative activity against human HuH7 cells after 3 days by XTT assay; type: functional, cell-based; settings: Huh-7, 72 h
MCF7 = test: Antiproliferative activity against human MCF7 cells after 3 days by XTT assay; type: functional, cell-based; settings: MCF7, 72 h
A549 = test: Antiproliferative activity against human A549 cells after 3 days by XTT assay; type: functional, cell-based; settings: A549, 72 h
[12] = Antiproliferative activity against human H1299 cells after 3 days by XTT assay; type: functional, cell-based; settings: NCI-H1299, 72 h
dengue virus type 2 [13] = test: Antiviral activity against DENV2 16681 infected in human Huh-7 cells assessed as reduction of viral NS2B protein expression after 3 days by Western blot analysis; type: functional, organism-based; summary of the method: as §2
dengue virus type 2 [14] = test: Antiviral activity against DENV2 16681 infected in human Huh-7 cells assessed as reduction of viral NS5 mRNA expression after 3 days by RT-PCR analysis; type: functional, organism-based; summary of the method: as §1
MDA-MB-231 [15] = test: Growth inhibition of human MDA-MB-231 cells; type: functional
[16] = Growth inhibition of human Hep3B cells; type: functional, Hep 3B2
dengue virus type 2 [17] = test: Antiviral activity against DENV2 by cell based assay; type: functional, organism-based
West Nile virus = test: Antiviral activity against West Nile virus by cell based assay; type: functional, organism-based

Row | SMILES | viability at 72 h, 20 µM [1] | inhibition at 5 µM (dengue virus type 2 [2]) | inhibition at 20 µM (dengue virus type 2 [3]) | viability at 72 h, 100 µM [4] | IC50 (MDA-MB-231 [10]) | IC50 [11] | also measured
1 | COc1ccc(C(=O)c2nc3ccccc3cc2-c2ccc(OC)cc2)cc1 | 96.1% | 10.1% | 14.1% | 68.2% | – | – | –
2 | COc1ccc(-c2cc3ccccc3nc2C(O)c2ccc(OC)cc2)cc1 (stereo not given) | 71.1% | 33.5% | 58.5% | 31.9% | – | – | IC50 (dengue virus type 2 [5]): 18.2 µM; Ratio CC50/IC50 [6]: 3.47; CC50 at 72 h [7]: 63.1 µM; Activity (dengue virus type 2 [8]): Active; Activity (dengue virus type 2 [9]): Active
3 | O=C(c1ccccc1)c1nc2ccc(F)cc2cc1-c1ccc(F)cc1 | 96.3% | 32.1% | 9.13% | 75.1% | – | – | –
4 | CN(C)CCCOc1ccc(-c2cc3ccccc3nc2C(=O)c2ccc(O)cc2)cc1 | 80.4% | – | – | 16.8% | > 10 µM | > 10 µM | IC50 (MCF7): > 10 µM; IC50 (A549): > 10 µM; IC50 [12]: > 10 µM
5 | O=C(c1ccc(OCCN2CCCC2)cc1)c1nc2ccccc2cc1-c1ccc(OCCN2CCCC2)cc1 | 15.5% | – | – | 16.6% | 8.42 µM | 8.68 µM | IC50 (MCF7): 4.59 µM; IC50 (A549): 7.38 µM; IC50 [12]: 5.68 µM
6 | O=C(c1ccc(OCCN2CCCCC2)cc1)c1nc2ccccc2cc1-c1ccc(OCCN2CCCCC2)cc1 | 18.4% | – | – | 15.8% | 7.99 µM | 6.59 µM | IC50 (MCF7): 4.66 µM; IC50 (A549): 6.53 µM; IC50 [12]: 6.18 µM
7 | O=C(c1ccc(O)cc1)c1nc2ccccc2cc1-c1ccc(O)cc1 | 90.3% | 38.7% | 62.1% | 65.1% | – | – | IC50 (dengue virus type 2 [5]): 13.2 µM; Activity (dengue virus type 2 [13]): Dose-dependent effect; Ratio CC50/IC50 [6]: >7.6; Activity (dengue virus type 2 [14]): Dose-dependent effect; CC50 at 72 h [7]: > 100 µM; Activity (dengue virus type 2 [8]): Active; Activity (dengue virus type 2 [9]): Active
8 | OC(c1ccccc1)c1nc2ccc(F)cc2cc1-c1ccc(F)cc1 (stereo not given) | 129% | 22.2% | 23.1% | 92.3% | – | – | –
9 | COc1ccc(-c2cc3ccccc3nc2C(O)c2ccccc2)cc1 (stereo not given) | 96.6% | 45.3% | 65.1% | 68.1% | – | – | IC50 (dengue virus type 2 [5]): 12.6 µM; Activity (dengue virus type 2 [13]): Dose-dependent effect; Ratio CC50/IC50 [6]: >7.96; Activity (dengue virus type 2 [14]): Dose-dependent effect; CC50 at 72 h [7]: > 100 µM; Activity (dengue virus type 2 [8]): Active; Activity (dengue virus type 2 [9]): Active
10 | CC[C@@]1(O)C(=O)OCc2c1cc1n(c2=O)Cc2cc3c(CN(C)C)c(O)ccc3nc2-1 [TOPOTECAN] | – | – | – | – | < 0.1 µM | 8.61 µM | –
11 | COc1ccc(-c2cc3cc(F)ccc3nc2C(O)c2ccccc2)cc1 (stereo not given) | 87.4% | 16.1% | 19.1% | 30.7% | – | – | –
12 | NC(=O)c1ncn([C@@H]2O[C@H](CO)[C@@H](O)[C@H]2O)n1 [RIBAVIRIN] | 71.4% | 32% | 67.5% | 26.8% | – | – | IC50 (dengue virus type 2 [5]): 12.6 µM; Ratio CC50/IC50 [6]: 4.47; CC50 at 72 h [7]: 56.3 µM
13 | Fc1ccc2nc(-c3ccc(OCCN4CCCCC4)cc3)c(-c3ccc(OCCN4CCCCC4)cc3)cc2c1 | – | – | – | – | – | – | GI50 (MDA-MB-231 [15]): 0.72 µM; GI50 [16]: 0.71 µM
14 | O=C(c1ccc(O)cc1)c1nc2ccccc2cc1-c1ccc(OCCN2CCCCC2)cc1 | 77.5% | – | – | 19.5% | > 10 µM | > 10 µM | IC50 (MCF7): > 10 µM; IC50 (A549): > 10 µM; IC50 [12]: > 10 µM
15 | OC(c1ccccc1)c1nc2ccccc2cc1-c1ccc(F)cc1 (stereo not given) | 109% | 13.1% | 10.2% | 90.9% | – | – | –
16 | COc1ccc(-c2cc3cc(OC)ccc3nc2C(O)c2ccccc2)cc1 (stereo not given) | 87.7% | 38% | 61.2% | 26% | – | – | IC50 (dengue virus type 2 [5]): 14.1 µM; Ratio CC50/IC50 [6]: 4.87; CC50 at 72 h [7]: 68.9 µM; Activity (dengue virus type 2 [8]): Active; Activity (dengue virus type 2 [9]): Active
17 | COc1ccc(-c2cc3ccccc3nc2C(O)c2cc(OC)c(OC)c(OC)c2)cc1 (stereo not given) | 93.6% | 22.3% | 38.2% | 62.5% | – | – | –
18 | O=C(c1ccccc1)c1nc2ccccc2cc1-c1ccc(F)cc1 | 74.8% | 20.1% | 14.1% | 45.9% | – | – | –
19 | COc1ccc(-c2cc3cc(OC)ccc3nc2C(=O)c2ccccc2)cc1 | 87.6% | 36.2% | 53.1% | 84.3% | – | – | IC50 (dengue virus type 2 [5]): 17.4 µM; Ratio CC50/IC50 [6]: >5.76; CC50 at 72 h [7]: > 100 µM
20 | COc1ccc(-c2cc3ccccc3nc2C(=O)c2cc(OC)c(OC)c(OC)c2)cc1 | 74.1% | – | – | 35.1% | > 10 µM | > 10 µM | IC50 (MCF7): > 10 µM; IC50 (A549): > 10 µM; IC50 [12]: > 10 µM
21 | COc1ccc(-c2cc3ccccc3nc2C(=O)c2ccccc2)cc1 | 93.1% | 3.12% | 6.93% | 87.8% | – | – | –
22 | O=C(c1ccc(O)cc1)c1nc2ccccc2cc1-c1ccc(OCCN2CCCC2)cc1 | 91% | – | – | 18.1% | > 10 µM | > 10 µM | IC50 (MCF7): > 10 µM; IC50 (A549): > 10 µM; IC50 [12]: > 10 µM
23 | CN(C)CCCOc1ccc(C(=O)c2nc3ccccc3cc2-c2ccc(OCCCN(C)C)cc2)cc1 | 17.6% | – | – | 19.2% | 7.14 µM | 6.44 µM | IC50 (MCF7): 4.47 µM; IC50 (A549): 6.35 µM; IC50 [12]: 4.98 µM
24 | CCOc1ccc2nc(C)cc(Nc3ccc(OCc4ccccc4Cl)cc3)c2c1 | – | – | – | – | – | – | IC50 (dengue virus type 2 [17]): 5 µM; IC50 (West Nile virus): 1.9 µM
25 | COc1ccc(-c2cc3cc(F)ccc3nc2C(=O)c2ccccc2)cc1 | 96% | 7.24% | 5.11% | 89.7% | – | – | –

— ChEMBL document CHEMBL3232713, “Synthesis, antiproliferative and anti-dengue virus evaluations of 2-aroyl-3-arylquinoline derivatives” (Eur J Med Chem, 2014)
